From PubChem BioAssay
G6PDH CS = L. mesenteroides G6PDH inhibitors, counter-screen for G6PDH-coupled screening assays, biochemical, Leuconostoc mesenteroides enzyme | 200,000 tested, 0.12% active | glucose-6-phosphate dehydrogenase [Leuconostoc mesenteroides] | inhibition, % at 5 µM | Purified L. mesenteroides G6PDH, diaphorase/resazurin coupled fluorescence, 45 min; in the data active = inhibition above about 50%
HKDC1 inhibitor = HKDC1 hexokinase inhibitors, primary screen, biochemical, fluorescence, uHTS. AID 493160, 2011. 340,000 tested, 0.16% active. inhibition, % at 20 µM. recombinant HKDC1, G6PDH/diaphorase resazurin coupled fluorescence;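 active = inhibition above about 35% when tested at 20 µM, limit read from the data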
Target sequence (Q2TB90 whole entry, looked up): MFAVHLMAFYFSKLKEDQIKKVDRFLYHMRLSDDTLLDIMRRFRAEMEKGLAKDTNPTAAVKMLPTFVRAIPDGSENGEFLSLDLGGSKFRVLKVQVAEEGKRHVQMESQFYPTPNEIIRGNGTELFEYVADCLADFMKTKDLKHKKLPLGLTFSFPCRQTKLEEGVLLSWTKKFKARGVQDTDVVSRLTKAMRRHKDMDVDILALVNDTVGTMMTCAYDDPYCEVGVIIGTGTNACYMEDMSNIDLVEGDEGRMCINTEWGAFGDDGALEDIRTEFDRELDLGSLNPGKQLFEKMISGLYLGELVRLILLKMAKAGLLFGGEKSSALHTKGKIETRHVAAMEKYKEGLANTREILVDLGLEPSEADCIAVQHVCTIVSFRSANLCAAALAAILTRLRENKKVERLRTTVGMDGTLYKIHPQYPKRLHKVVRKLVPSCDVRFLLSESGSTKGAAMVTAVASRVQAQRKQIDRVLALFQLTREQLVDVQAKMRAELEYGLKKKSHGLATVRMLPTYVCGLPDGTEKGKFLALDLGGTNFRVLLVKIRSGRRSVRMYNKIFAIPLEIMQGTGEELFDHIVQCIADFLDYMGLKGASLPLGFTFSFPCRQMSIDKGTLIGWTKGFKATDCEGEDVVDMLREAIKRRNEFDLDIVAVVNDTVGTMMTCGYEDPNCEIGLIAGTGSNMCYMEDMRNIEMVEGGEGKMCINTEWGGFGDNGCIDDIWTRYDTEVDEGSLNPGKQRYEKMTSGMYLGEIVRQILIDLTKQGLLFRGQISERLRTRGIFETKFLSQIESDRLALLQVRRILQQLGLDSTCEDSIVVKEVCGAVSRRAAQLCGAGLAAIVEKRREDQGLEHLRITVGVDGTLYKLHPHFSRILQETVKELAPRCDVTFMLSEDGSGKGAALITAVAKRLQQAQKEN
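Test system: HK5 enzyme. Quantity: 5 µg/mL HK5 final. Reagent: glucose and ATP substrates. Schedule: 90 min reaction incubation at room temperature, dark. Technique: resazurin-to-resorufin fluorescence via G6PDH and diaphorase coupling, 525/613 nm. Control set: DMSO wells with and without enzyme mix.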
PfGluPho inh = PfG6PD enzyme inhibitors, primary screen, biochemical, fluorescence intensity, uHTS | 350,000 tested, 0.78% active | inhibition, % at 20 µM | AID 504690, 2011 | PfGluPho enzyme, NADPH resazurin-diaphorase fluorescence | glucose-6-phosphate dehydrogenase-6-phosphogluconolactonase (Plasmodium falciparum 3D7);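 active = inhibition reaching at least a set limit at 20 µM in the primary screen, cut at about 59% in these data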
Diaphorase inh = diaphorase inhibitors and chemical oxidizers, primary screen, counter-screen for diaphorase-coupled primary assays, biochemical, uHTS, resorufin fluorescence; diaphorase resazurin-to-resorufin fluorescence, NADH, 16 min; bacterial (C. kluyveri) enzyme, not human; AID 1217, 2008; 190,000 tested, 0.69% active; inhibition, % at 20 µM;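 active = primary screen inhibition at 20 µM above a set limit, cut at about 50% in these data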
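controls = No-NADH positive control and DMSO neutral control | system = Clostridium kluyveri diaphorase enzyme | timing = reaction incubation of 16 min at room temperature | signal = resorufin fluorescence 544/590 nm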
Diaphorase act = compounds boosting diaphorase resazurin reduction – biochemical, uHTS, resorufin fluorescence, counter-screen for diaphorase-coupled primary assays, primary screen. Diaphorase/resazurin coupled assay, 16 min; stronger effect = higher value; 1 = vehicle wells, 0 = NADH-free wells. activation factor at 20 µM. 190,000 tested, 0.005% active. AID 1229, 2008;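 active = diaphorase activity raised at least twofold by the compound at 20 µM; inactive = activation factor below 2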
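Material: purified diaphorase enzyme from Clostridium kluyveri; Also added: 0.114 mM NADH and 0.1 mM resazurin, final amounts; Doses: single compound dose of 20 µM, 1% DMSO final; Times: 16 min enzyme reaction, ambient temperature; Detection: resorufin fluorescence, excitation 544 nm, emission 590 nm; Measure: increased resorufin signal from activators or reducing compounds.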
PfGluPho conf = PfG6PD inhibitors, hit retest, confirmation, biochemical, fluorescence intensity, single concentration | AID 504753, 2011 | shares compounds with PfGluPho inh | recombinant PfGluPho, NADPH-diaphorase-resazurin fluorescence | inhibition, % at 20 µM | 2,400 tested, 34% active;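 active = inhibition of at least 50% at 20 µM in any single replicate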
Diaphorase 10uM = diaphorase inhibitors and chemical oxidizers, confirmation, counter-screen for P. falciparum G6PD inhibitor project, biochemical, fluorescence intensity, 10 µM NADPH. shares compounds with PfGluPho inh. diaphorase-coupled resazurin reduction, NADPH 10 uM. inhibition, % at 20 µM. 820 tested, 39% active. AID 504862, 2011;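 active = average inhibition reaching 50% or more with the compound at 20 µM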;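 note: resorufin red fluorescence formed as diaphorase reduces resazurin using NADPH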
Diaph ctr 30uM = diaphorase inhibitors and chemical oxidizers, confirmation, counter-screen for P. falciparum G6PD inhibitor project, biochemical, fluorescence intensity, 30 µM NADPH | shares compounds with PfGluPho inh | Diaphorase/resazurin coupled assay, resorufin fluorescence | inhibition, % at 20 µM | 820 tested, 29% active | AID 504863, 2011;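 active = inhibition averaging 50% or more, tested at 20 µM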
Numbers stand for hits; - = inactive; . = no result given. The list is not random: actives were taken first. Their share in the collection is about 1.3%.

SMILES	G6PDH CS	HKDC1 inhibitor	PfGluPho inh	Diaphorase inh	Diaphorase act	PfGluPho conf	others
CCOC(=O)c1ccc(/[N+]([O-])=C/c2ccccc2)cc1	.	-	90.0	.	.	97.1	Diaphorase 10uM=-;Diaph ctr 30uM=-
COCCCNC1=C(Cl)C(=O)c2ccccc2C1=O	.	-	-	.	.	.
CC1CN(CCc2ccccc2)c2nc3c(c(=O)n(CC(N)=O)c(=O)n3C)n2C1 (stereo not drawn)	.	-	-	.	.	.
CC1=CC(C)(C)N2C(=O)C(=Nc3ccc(O)cc3)c3cccc1c32	.	-	94.0	.	.	-
Cc1c(N)cc2c(c1N)C(C)(C)CC2(C)C	.	-	83	.	.	-
Cc1[nH][nH]c(=O)c1C(c1ccc(Cl)cc1)c1c(C)[nH][nH]c1=O	.	-	-	.	.	.
CCOc1ccc(-c2c(C(=O)N/N=C/C3CC=CCC3)nnn2-c2nonc2N)cc1 (stereo not drawn)	.	-	-	.	.	.
CC(=O)Nc1ccc(Nc2ncnc3c2cnn3-c2ccccc2)cc1	-	-	-	-	-	.
CCOC(=O)c1ccc(NC(=O)NC2=NCCS2)cc1	.	.	-	.	.	.
Cc1cccn2c(=O)c3cc(C(N)=S)c(=N)n(CCCOC(C)C)c3nc12	-	-	-	-	-	.
CCc1nc(SCC(=O)Nc2ccccc2Cl)n[nH]1	.	-	-	.	.	.
Nn1cnnc1N/N=C/c1ccc(Cl)c([N+](=O)[O-])c1	-	-	73	-	-	63	Diaphorase 10uM=82;Diaph ctr 30uM=74
Clc1ccc(Nc2ncnc3c2cnn3-c2ccccc2)cc1	-	-	111	-	-	-
COC(=O)CCCC1=CC2=CC(=O)C(C)(OC(=O)c3cccs3)C(=O)C2=CN1Cc1ccccc1 (stereo not drawn)	.	-	75	.	.	-
Cc1ccn2c(/C=N/OCc3ccc(F)cc3)c(-c3ccc(Cl)cc3)nc2c1	-	-	-	-	-	.
Cc1ccc(C)c(NC(=S)Nc2cccc3cnccc23)c1	-	-	101	55	-	-
Cc1ccc(OCCn2cc(C=O)c3ccccc32)cc1	.	-	-	.	.	.
Cc1ccc2c(c1)[nH]c1c(N3CCN(Cc4ccccc4)CC3)ncnc12	-	-	61	-	-	-
CCOC(=O)c1cnc2ccc(OC)cc2c1Nc1ccc2c(c1)OCCO2	-	-	-	-	-	.
CCOc1ccc2ccccc2c1/C=N/NC(=O)c1cc(C)[nH]n1	.	-	-	.	.	.
O=C(NCCn1cc(SCc2ccc(F)cc2)c2ccccc21)c1ccccc1F	-	-	76.5	-	-	-
CCOc1ccc2ccccc2c1/C=N/NC(=O)CC1(C)OCCCO1	-	-	77	-	-	57	Diaphorase 10uM=60;Diaph ctr 30uM=55
Cc1ccc(Cc2c(-c3ccc(Br)cc3)nc3cc(C)ccn23)cc1	.	.	109	.	.	-
COc1cc(C(=O)O/N=C2\C=CC(=O)C=C2C)cc(OC)c1OC	-	-	67	58	-	63	Diaphorase 10uM=-;Diaph ctr 30uM=-
COc1ccc2ccccc2c1C1CC(=O)N2CN(C3CCCCC3)CSC2=C1C#N (stereo not drawn)	-	-	72	-	-	65	Diaphorase 10uM=-;Diaph ctr 30uM=-
O=C(Nc1ccccc1C(=O)N/N=C/c1ccc(F)cc1)c1ccccc1Br	-	-	104	-	-	84	Diaphorase 10uM=69;Diaph ctr 30uM=59
Oc1ccc(N2CCN(CC(O)c3ccccc3)CC2)cc1 (stereo not drawn)	.	-	79.5	.	.	-
Cc1nc2ccc(Nc3nc4cc(S(=O)(=O)N5CCOCC5)ccc4o3)cc2s1	-	-	93	-	-	54	Diaphorase 10uM=-;Diaph ctr 30uM=-
O=C(Nc1cccc(C(=O)N2CCCCC2)c1)C1CCCCC1	.	-	-	.	.	.
COC(=O)c1c(C)nc2ccccc2c1C(=O)O	-	-	-	-	-	.
